Source: ChEMBL document CHEMBL1147926, “Synthetic chalcones, flavanones, and flavones as antitumoral agents: biological evaluation and structure-activity relationships” (Bioorg Med Chem, 2007)

Tests used:
[1] = tested on: HT-29; experiment: Cytotoxicity against human HT29 cells ATCC HTB38 in aerobic condition assessed as survival at 100 uM by sulforhodamine assay; assay type: functional; conditions: read-out: Activity
How it was run: (§1)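 Cells kept in RPMI with L-glutamine, penicillin/streptomycin, non-essential amino acids (1% each) and 10% FBS, 37 °C, 5% CO2, 48 h; compound added from 1 mM stock in 10% DMSO to final 100 µM, 24 h exposure. TCA fixation 1 h at 4 °C, sulforhodamine B staining, Tris pH 10.0, A540. Survival = (T/C)×100 versus solvent control; duplicates, two repetitions averaged.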

[2] = tested on: MCF7; experiment: Cytotoxicity against human MCF7 cells […] in aerobic condition assessed as survival at 100 uM by sulforhodamine assay; assay type: functional; conditions: read-out: Activity; how it was run: as §1
[3] = tested on: TK-10; experiment: Cytotoxicity against human TK10 cells in aerobic condition assessed as survival at 100 uM by sulforhodamine assay; assay type: functional; conditions: read-out: Activity; how it was run: as §1
[4] = tested on: HT-29; experiment: Growth inhibition of HT29 cells by sulforhodamine assay; assay type: functional, cell-based; conditions: Homo sapiens
How it was run: (§2)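 Cells grown in supplemented RPMI with 10% FBS at 37 °C, 5% CO2, 48 h, then exposed to increasing compound concentrations (1 mM stocks in 10% DMSO) for 24 h. Sulforhodamine B read-out after TCA fixation at A540. IC50 is the concentration halving absorbance relative to solvent control. Duplicates, at least two repetitions, means reported.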

[5] = tested on: TK-10; experiment: Growth inhibition of TK10 cells by sulforhodamine assay; assay type: functional, cell-based; conditions: Homo sapiens; how it was run: as §2
[6] = Growth inhibition of HK2 cells by sulforhodamine assay; assay type: cell-based; conditions: Homo sapiens, HK-2

SMILES | viability at 100 µM [1] [%] | viability at 100 µM [2] [%] | viability at 100 µM [3] [%] | IC50 [4] [µM] | IC50 [5] [µM] | IC50 [6] [µM]
O=C(/C=C/c1ccc(O)cc1)c1ccccc1O | 9 | 3 | 5 |  |  | 
O=c1cc(-c2ccc(Cl)cc2)oc2ccccc12 | 100 | 100 | 74 |  |  | 
CC(=O)Nc1ccc(/C=C/C(=O)c2ccccc2)cc1 | 3 | 24 | 5 |  |  | 
O=C(/C=C/c1ccc(Cl)cc1)c1ccccc1O | 25 | 41 | 3 | 45 |  | 
COc1ccc(/C=C/C(=O)c2ccccc2O)cc1 | 97 | 10 | 4 |  | 67 | 23.7
CCCCCCOc1ccc(/C=C/C(=O)c2ccccc2O)cc1 | 97 | 76 | 62 |  |  | 
COc1ccc(C2CC(=O)c3ccccc3O2)cc1 (stereo not given) | 100 | 2 | 36 |  |  | 
O=c1cc(-c2ccccc2Br)oc2ccccc12 | 61 | 36 | 69 |  |  | 
O=C(/C=C/c1ccc(OCc2ccccc2)cc1)c1ccccc1O | 59 | 56 | 64 |  |  | 
O=C1CC(c2ccc(OCc3ccccc3)cc2)Oc2ccccc21 (stereo not given) | 69 | 76 | 78 |  |  | 
COc1ccc(C2CC(=O)c3ccccc3O2)cc1OC (stereo not given) | 68 | 81 | 69 |  |  | 
CSc1ccc(/C=C/C(=O)c2ccccc2O)cc1 | 76 | 75 | 91 |  |  | 
CSc1ccc(C(O)CC(=O)c2ccccc2O)cc1 (stereo not given) | 100 | 90 | 100 |  |  | 
CN(C)c1ccc(/C=C/C(=O)c2ccccc2O)cc1 | 65 | 87 | 76 |  |  | 
CC(=O)Nc1ccc(/C=C/C(=O)c2ccccc2O)cc1 | 87 | 79 | 89 |  |  | 
O=C(/C=C/c1ccc(Br)cc1)c1ccccc1 | 28 | 44 | 90 |  |  | 
O=C(/C=C/c1ccccc1Br)c1ccccc1 | 26 | 32 | 2 |  |  | 
CSc1ccc(/C=C/C(=O)c2ccccc2)cc1 | 46 | 47 | 0 |  |  | 
Nc1ccc(/C=C/C(=O)c2ccccc2O)cc1 | 98 | 43 | 91 |  |  | 
COc1ccc(OC)c(/C=C/C(=O)c2ccccc2O)c1 | 92 | 45 | 56 |  |  | 
O=C(CCc1ccc(OCc2ccccc2)cc1)c1ccccc1O | 100 | 89 | 95 |  |  | 
COc1cc(O)c(C(=O)/C=C/c2ccc(OC)c(OC)c2)c(OC)c1 |  | 89 | 100 |  |  | 
O=C(/C=C/c1ccccc1)c1ccc(OCc2ccccc2)cc1O | 99 | 74 | 72 |  |  | 
O=C(/C=C/c1ccc(OCc2ccccc2)cc1)c1ccc(OCc2ccccc2)cc1O | 100 | 100 | 92 |  |  | 
CCCCOc1ccc(/C=C/C(=O)c2ccc(OCCCC)cc2O)cc1 | 99 | 81 | 79 |  |  | 
COc1cc(/C=C/C(=O)c2ccccc2O)ccc1OCc1ccccc1 | 100 | 97 | 90 |  |  | 
